The target in experiment [1] is T1, Adenosine A2 receptor (Rattus norvegicus) (UniProt P29276+P30543). Briefly: Percent displacement from adenosine A2 receptor at 10e-5 M in rat striatal membrane in vitro. The class given is cell membranes.
The target in experiment [2] is T2, Adenosine receptor A1 (Rattus norvegicus) (UniProt P25099).
T2 sequence (whole entry): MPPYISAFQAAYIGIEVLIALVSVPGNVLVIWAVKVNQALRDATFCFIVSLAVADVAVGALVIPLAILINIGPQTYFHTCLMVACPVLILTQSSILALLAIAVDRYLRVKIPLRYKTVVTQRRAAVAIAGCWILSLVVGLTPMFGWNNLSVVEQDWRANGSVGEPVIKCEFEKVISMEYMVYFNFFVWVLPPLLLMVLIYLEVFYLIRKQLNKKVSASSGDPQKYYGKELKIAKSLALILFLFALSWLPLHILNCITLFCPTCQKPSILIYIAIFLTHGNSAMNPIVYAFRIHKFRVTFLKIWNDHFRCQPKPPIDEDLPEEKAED
Briefly: Percent displacement from adenosine A1 receptor at 10e-5 M in rat brain membrane in vitro. The class given is cell membranes.

Experiment [3] concerns the target T1, Adenosine A2 receptor (Rattus norvegicus). Briefly: Percent displacement from adenosine A2 receptor at 10e-7 M in rat striatal membrane in vitro. The class given is cell membranes. The following applies: Striatum.
For experiment [4], the target named is T3, Adenosine receptor A1 (Rattus norvegicus, UniProt P25099).
T3 sequence (P25099 whole entry): T2 sequence (whole entry)
Briefly: Binding affinity for adenosine A1 receptor in rat brain membrane. The class given is cell membranes. An outline of the steps: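 Whole rat brain membranes, homogenized in 50 mM Tris-HCl pH 7.4 and spun at 1090g then 48000g, pretreated with adenosine deaminase 1 U/mL for 30 min. Incubated with 2.5 nM [3H]PIA and competitor at 20 °C for 30 min. Nonspecific binding defined with 10 μM PIA. Separated by GF/B filtration and scintillation counted, in triplicate. IC50 from log-logit regression, Ki via Cheng-Prusoff, one experiment.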

Experiment [5] concerns Mus musculus. Briefly: Effective dose for phenylbenzoquinone-induced writhing in mice after peroral administration expressed as analgesic activity. In kind it is functional. The following applies: po. An outline of the steps:
(§1)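 Mice dosed orally (0.5 mL/20 g); 1 h later given 0.02% phenylbenzoquinone in hydroalcoholic solution ip (0.20-0.24 mL). Writhings and stretches counted from minute 5 to minute 10. Six animals per group. Inhibition taken against the control mean; ED50 (50% decrease) by linear regression.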
Background: In writhing tests, fewer writhes than in controls are read as antinociception.

The target of experiment [6] is T2, Adenosine receptor A1 (Rattus norvegicus). Briefly: Percent displacement from adenosine A1 receptor at 10e-7 M in rat brain membrane in vitro. The class given is cell membranes.
Experiment [7] addresses Adenosine A2 receptor (Rattus norvegicus, UniProt P29276+P30543). Briefly: Binding affinity for adenosine A2 receptor in vitro using rat striatal membrane. The class given is cell membranes. In a few lines:
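Rat striatal membranes in 50 mM Tris-HCl, 10 mM MgCl2, pH 7.7, adenosine deaminase treated (1 U/mL, 30 min). Incubated with [3H]NECA (4 nM, 50 μL) plus 0.11 μM cyclopentyladenosine and competitor for 60 min at 25 °C. Nonspecific binding defined with 5 μM NECA. GF/B filtration, scintillation counting, triplicate. IC50 from log-logit regression, Ki via Cheng-Prusoff, one experiment.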

For experiment [8], the system named is Mus musculus. Briefly: Effective dose of compound for phenylbenzoquinone-Induced writhing in mice after peroral administration expressed as analgesic activity; Not calculated. In kind it is functional. The conditions noted are these: po. An outline of the steps: as §1
For experiment [9], the target named is T3, Adenosine receptor A1. Briefly: Binding affinity for adenosine A1 receptor in vitro using rat brain membranes. In kind it is cell membranes. In a few lines: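 Whole rat brain membranes, homogenized in 50 mM Tris-HCl pH 7.4 and spun at 1090g then 48000g, pretreated with adenosine deaminase 1 U/mL for 30 min. Nonspecific binding defined with 10 μM PIA. Separated by GF/B filtration and scintillation counted, in triplicate. IC50 from log-logit regression, Ki via Cheng-Prusoff, one experiment.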

Experiment [10] concerns Mus musculus. Briefly: Effective dose of compound for phenylbenzoquinone-Induced writhing in mice after peroral administration expressed as analgesic activity; Inactive. In kind it is functional, organism-based. An outline of the steps: as §1

We go through four molecules from ChEMBL document CHEMBL1127433, “N6-substituted adenosine receptor agonists. Synthesis and pharmacological activity as potent antinociceptive agents” (J Med Chem, 1994).

The structures appear in SMILES notation. Calls of active or inactive are those of the source. The rule behind the calls is not given here.

The Ki is a measure of affinity in units of concentration, obtained from inhibition or displacement. A higher Ki goes with weaker binding. Usually ED50 stands for the dose that gives a 50% effect, or the effect in half of the subjects. Consider `O=C(NC1CC1)[C@H]1O[C@@H](n2cnc3c(NCCc4c[nH]c5ccccc45)ncnc32)[C@H](O)[C@@H]1O`, for which the Displacement in [1] was 68%; in experiment [2] it was 100%; in experiment [3], 29%; in experiment [6] it was 91%. Further, the Ki was 7.9 nM in experiment [4] and 560 nM in experiment [7]. Also, in experiment [5], the ED50 worked out at 34.9 mg/kg.

With `O=C(NC1CC1)[C@H]1O[C@@H](n2cnc3c(NCCc4cn(Cc5cccc([N+](=O)[O-])c5)c5ccccc45)ncnc32)[C@H](O)[C@@H]1O`, the Displacement in experiment [1] was determined as 99%; in [2] it was 100%; in experiment [3] it was 46%; in experiment [6] it was 63%. Also, in [8], the ED50 is under 10 mg/kg. Moreover, the inhibitory constant (Ki) in experiment [9] came out at 29 nM; in experiment [7] it was 182 nM.

As to `COCCNC(=O)[C@H]1O[C@@H](n2cnc3c(NCCc4cn(Cc5ccc(Cl)cc5)c5ccccc45)ncnc32)[C@H](O)[C@@H]1O`, the Displacement in experiment [1] stood at 36%; in [2], 90%; in [3], 0%; in [6], 13%. In addition, the Ki in experiment [9] is 890 nM; in experiment [7], over 10000 nM. Further, the ED50 entry in experiment [10] was “inactive”.

With `O=C(NC1CC1)[C@H]1O[C@@H](n2cnc3c(NCCc4cn(Cc5cccc6ccccc56)c5ccccc45)ncnc32)[C@H](O)[C@@H]1O`, the Displacement came to 76% in experiment [1], 93% in experiment [2], 8% in [3] and 20% in experiment [6]. Besides, the Ki came to 370 nM in experiment [4] and 1400 nM in experiment [7]. In experiment [5], it took a dose of 2.4 mg/kg to reach the 50% effect level (ED50).
